Legend:
[1] = tested on: TAP1-GFP in MelJuSo cells; assay: TAP mobility assay; format: cell-based, human; settings: FRAP; for initial increase in intracellular peptides: measured 1 h after irradiation, Fig. 2A and unpublished data
Outline: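 FRAP was run at 37°C on MelJuSo cells stably expressing TAP1-GFP, imaged 1 h after 4 Gy γ-irradiation. Some cells were pretreated with 10 μM lactacystin for 30 min, ATP-depleted with 0.05% NaAz plus […] 2-deoxyglucose for 30 min, or given cycloheximide. An ER spot was bleached at full laser power and recovery followed with an attenuated beam. Diffusion coefficient came from bleach-corrected recovery half-times: ≥3 experiments, mean ± SD.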

MC38 cells [2] = assay: H2-Kb expression of MC38 cells by flow cytometry; format: cell-based, mouse; settings: MC38, 20 Gy, 24 h, 20 nM rapamycin; FITC mAb H-2Kb
Outline: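 MC38 murine colon adenocarcinoma cells (H-2b) were γ-irradiated with 20 Gy (137Cs, 0.75 Gy/min) and cultured 24 h with or without 20 nM rapamycin. They were then stained with FITC-labelled anti-H-2Kb mAb and analysed by flow cytometry against an isotype control antibody. Percentage of positive cells and mean fluorescence intensity were reported.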

MC38 cells [3] = assay: 111In release cytotoxicity assay with gp70-specific CTL; format: cell-based, mouse; settings: 20 nM rapamycin 24 h, then 18 h with CTL
mTOR pathway [4] = assay: Biosynthetic labeling and immunoprecipitation of MHC molecules; format: cell-based, human; settings: HLA-A2-GFP MelJuSo, 0, 10 or 20 Gy, 6 h, 10 nM rapamycin, 35S-methionine/cystein 1 h
mTOR pathway [5] = assay: GFP expression of irradiated MelJuSo cells by flow cytometry; format: cell-based, human; settings: 20 nM rapamycin
Outline: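 MelJuSo cells stably transfected with EGFP in pcDNA3 (CMV promoter) received 0 or 25 Gy γ-irradiation (137Cs, 0.75 Gy/min), with or without 20 nM rapamycin. GFP fluorescence was read by flow cytometry at 0, 4 or 24 h after irradiation. n = 6, mean ± SD.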

mTOR pathway [6] = assay: Surface MHC class I expression of MelJuSo cells; format: cell-based, human; settings: 25 Gy, 20 nM rapamycin, W6/32 flow cytometry, n = 4
Outline: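 Human melanoma MelJuSo cells received 0–25 Gy γ-irradiation (137Cs, 0.75 Gy/min). They were cultured for the stated times with or without 20 nM rapamycin, stained for surface MHC class I with W6/32 and analysed by flow cytometry, with a background control lacking primary antibody. Mean fluorescence intensity was expressed relative to nonirradiated control cells.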

Row | SMILES | initial increase in intracellular peptides [1] | TAP activity in irradiated cells ([1]; pretreatment before irradiation, 4 Gy, measured 1 h later, n = 9) | radiation-induced up-regulation of MHC class I expression (MC38 cells [2]) | lysis of irradiated MC38 cells by gp70-specific CTL (MC38 cells [3]; 20 Gy, E:T 100:1 to 3.125:1) | CTL recognition of nonirradiated cells (MC38 cells [3]; MC38, no radiation) | translation of GFP-tagged and endogenous MHC class I molecules, H chains and MHC class II molecules (mTOR pathway [4]) | GFP expression in response to ionizing radiation (mTOR pathway [5]; MelJuSo-EGFP (CMV promoter), 25 Gy, 24 h, n = 6) | GFP expression in nonirradiated cells (mTOR pathway [5]; MelJuSo-EGFP, no radiation) | MHC class I expression 4 h after irradiation (mTOR pathway [6]; 4 h) | radiation-induced increase in MHC class I expression 24 h after irradiation (mTOR pathway [6]; 24 h)
1 | C[C@@H]1C[C@@H]([C@H](O)CC2CC(=O)NC(=O)C2)C(=O)[C@@H](C)C1 [cycloheximide] | not inhibited | no effect on TAP activity | – | – | – | – | – | – | – | –
2 | CO[C@H]1C[C@@H]2CC[C@@H](C)[C@@](O)(O2)C(=O)C(=O)N2CCCC[C@H]2C(=O)O[C@H]([C@H](C)C[C@@H]2CC[C@@H](O)[C@H](OC)C2)CC(=O)[C@H](C)/C=C(\C)[C@@H](O)[C@@H](OC)C(=O)[C@H](C)C[C@H](C)/C=C/C=C/C=C/1C [rapamycin] | not inhibited | – | can be inhibited | enhanced lysis in a rapamycin-dependent fashion | no effect | inhibited | no increase in GFP expression | decreased GFP expression | No effect | markedly reduced
